Format in all cases: cell-based, C. elegans
Holding throughout (settings): glutamate

One experiment deals with GluClβ T6′S/T10′S (Caenorhabditis elegans, UniProt Q17328, T283S/T287S). The experiment in a line: two-electrode voltage clamp, Xenopus laevis oocytes. (In general: Two-electrode voltage clamp is typically applied to oocytes expressing channels or transporters.)
Experiment [1] concerns GluClβ with α signal peptide, T6′S, F96TAG F3–Phe. Kind of experiment: two-electrode voltage clamp, Xenopus laevis oocytes, nonsense suppression.
A further experiment addresses GluClβ T6′S, R59E (Caenorhabditis elegans, UniProt Q17328, R85E/T283S). Kind of experiment: two-electrode voltage clamp, Xenopus laevis oocytes. In short, it runs like this:
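C. elegans GluClβ (mammalian codon-optimised) in pGEMhe, mutated by QuikChange; T7 mRNA. […] Voltage clamp at −60 mV in Ca-free ND96, pH 7.5. […] Peak currents taken from baseline, normalised, averaged per concentration, and fit to Hill equation (EC50, nH).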

Each structure is given as a SMILES string. Entries after “also recorded” stand apart in the source; their conditions may differ.

GluClβ T6′S, R59E, sequence (Q17328 23-434 R85E/T283S): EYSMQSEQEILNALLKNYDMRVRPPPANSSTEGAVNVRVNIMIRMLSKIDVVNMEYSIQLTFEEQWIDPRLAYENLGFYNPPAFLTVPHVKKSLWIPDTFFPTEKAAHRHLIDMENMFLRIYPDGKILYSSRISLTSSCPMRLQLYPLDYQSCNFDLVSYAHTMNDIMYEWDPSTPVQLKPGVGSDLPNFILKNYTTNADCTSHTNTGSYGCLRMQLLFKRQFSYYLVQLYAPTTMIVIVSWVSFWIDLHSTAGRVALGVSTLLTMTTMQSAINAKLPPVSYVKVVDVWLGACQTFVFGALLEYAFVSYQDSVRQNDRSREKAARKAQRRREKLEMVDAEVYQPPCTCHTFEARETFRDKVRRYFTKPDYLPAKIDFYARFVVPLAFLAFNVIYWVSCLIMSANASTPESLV
GluClβ T6′S/T10′S, sequence (Q17328 23-434 T283S/T287S): as the sequence (Q17328 23-434 R85E/T283S) above, with E63R, T265S counted along it

As to `N[C@@H](CCC(=O)O)C(=O)O` [glutamate], the EC50 result at GluClβ T6′S/T10′S is “constitutive activity, some glutamate response”; in experiment [1] it was 39 ± 1 µM; at GluClβ T6′S, R59E it was “nonfunctional; also recorded: no response”. Further, in experiment [1], the Hill is reported as 2.4 ± 0.2. Further, the Imax in experiment [1] is 0.06–0.6 μA.

For orientation: EC50 means the concentration that produces a half-maximal response.

The values are drawn from paper PMC4201344 (ACS Chemical Biology, 2014).
